In ChEMBL document CHEMBL3414423, “Jatrophane diterpenes as inhibitors of chikungunya virus replication: structure-activity relationship and discovery of a potent lead” (J Nat Prod, 2014):

Key:
Chikungunya virus = assay: Antiviral activity against Chikungunya virus 899 infected in African green monkey Vero cells assessed as inhibition of virus-induced cell death after 6 to 7 days by MTS assay; assay type: functional, cell-based; details: Chikungunya virus, 899, Vero
Semliki Forest virus = assay: Antiviral activity against Semliki forest virus Vietnam infected in African green monkey Vero cells assessed as inhibition of virus-induced cell death after 6 to 7 days by MTS assay; assay type: functional, organism-based
[1] = tested on: Human immunodeficiency virus 2; assay: Antiviral activity against Human immunodeficiency virus type 2 ROD infected in human MT4 cells assessed as inhibition of virus replication after 5 days by MTT assay; assay type: functional, organism-based; details: Human immunodeficiency virus 2, ISOLATE ROD, MT4, 120 h
In short: (§1)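 MT-4 cells ([…] suspension) infected with HIV-1 IIIB or HIV-2 ROD at 100−300 CCID50, with serial 5-fold compound dilutions in triplicate. Viability read by MTT reduction 5 days after infection. SI = CC50 MT-4/IC50. Median ± median absolute deviation, ≥3 independent assays.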

[2] = tested on: Human immunodeficiency virus 1; assay: Antiviral activity against Human immunodeficiency virus 1 3b infected in human MT4 cells assessed as inhibition of virus replication after 5 days by MTT assay; assay type: functional, organism-based; details: MT4, 120 h; in short: as §1
[3] = Cytotoxicity against African green monkey Vero cells assessed as inhibition of overall cell metabolism after 6 to 7 days by MTS assay; assay type: ADME, cell-based; details: chlorocebus sabaeus
In short: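 Uninfected Vero cells (25 000/well) with compound serial dilutions in MEM with 2% FCS, 37 °C, 6−7 days. Readout 5% MTS for 1.5 h, absorbance 498 nm. CC50 is the concentration calculated to inhibit overall cell metabolism by 50%, from dose−response curves. Median ± median absolute deviation, ≥3 independent assays.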

Sindbis virus = assay: Antiviral activity against Sindbis virus HRsp infected in African green monkey Vero cells assessed as inhibition of virus-induced cell death after 6 to 7 days by MTS assay; assay type: functional, organism-based
[4] = Cytotoxicity against human MT4 cells assessed as inhibition of overall cell metabolism after 5 days by MTT assay; assay type: ADME, cell-based
In short: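 Mock-infected MT-4 cells in triplicate wells with serial 5-fold compound dilutions run alongside the infected series. Viability read by MTT formazan 5 days later; CC50 from the concentration-response. Median ± median absolute deviation, ≥3 independent assays.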

[5] = Selectivity index, ratio of CC50 for African green monkey Vero cells to EC50 for Chikungunya virus 899 infected in African green monkey Vero cells; assay type: toxicity, cell-based; details: read-out: Ratio CC50/EC50
[6] = Selectivity index, ratio of CC50 for human MT4 cells to IC50 for Human immunodeficiency virus 1 3b infected in human MT4 cells; assay type: functional; in short: as §1
[7] = Selectivity index, ratio of CC50 for human MT4 cells to IC50 for Human immunodeficiency virus type 2 ROD infected in human MT4 cells; assay type: functional; in short: as §1
[8] = Selectivity index, ratio of CC50 for African green monkey Vero cells to EC50 for Sindbis virus HRsp infected in African green monkey Vero cells; assay type: toxicity, cell-based; details: read-out: Ratio CC50/EC50
[9] = tested on: Human immunodeficiency virus 1; assay: Antiviral activity against recombinant Human immunodeficiency virus 1 NL4.3 containing Renilla gene infected in CD3/IL2-activated human MT2 cells assessed as inhibition of virus replication pretreated for 2 hrs followed by viral infection for additional 2 hrs measured after 48 hrs by Renilla-luciferase reporter gene assay; assay type: functional, organism-based; details: Human immunodeficiency virus 1, NL4.3, MT2
[10] = Cytotoxicity against human MT2 cells assessed as cell viability incubated for 2 weeks with every 48 to 72 hrs of compound washed out measured on day 2, 6, 10, 14 by CellTiter Glo luminescence assay; assay type: cell-based
[11] = Selectivity index, ratio of CC50 for African green monkey Vero cells to EC50 for Semliki forest virus Vietnam infected in African green monkey Vero cells; assay type: toxicity, cell-based; details: read-out: Ratio CC50/EC50

| SMILES | EC50 (Chikungunya virus) [µM] | EC50 (Semliki Forest virus) [µM] | IC50 [1] [µM] | IC50 [2] [µM] | CC50 [3] [µM] | EC50 (Sindbis virus) [µM] | CC50 at 120 h [4] [µM] | selectivity ratio [5] | Ratio CC50/IC50 [6] | Ratio CC50/IC50 [7] | selectivity ratio [8] | IC50 [9] [µM] | CC50 at 336 h [10] [µM] | selectivity ratio [11] |
| --- | --- | --- | --- | --- | --- | --- | --- | --- | --- | --- | --- | --- | --- | --- |
| C=C1[C@H](OC(C)=O)[C@H]2[C@@H](OC(C)=O)[C@](C)(O)C[C@]2(OC(C)=O)C(=O)[C@H](C)/C=C/C(C)(C)C(=O)[C@H](OC(C)=O)[C@H]1OC(C)=O | > 164 |  |  |  |  |  |  |  |  |  |  |  |  |  |
| C=C1[C@H](OC(C)=O)[C@H]2[C@@H](OC(C)=O)[C@](C)(O)C[C@]2(OC(C)=O)C(=O)[C@H](C)/C=C/C(C)(C)C(=O)[C@H](OC(=O)C(C)C)[C@H]1OC(C)=O | > 196 | > 157 | > 79 | > 79 | > 196 | > 157 | > 32 |  |  |  |  |  |  |  |
| C=C1[C@H](OC(C)=O)[C@H]2[C@@H](OC(C)=O)[C@](C)(O)C[C@]2(OC(C)=O)C(=O)[C@H](C)/C=C/C(C)(C)C(=O)[C@H](OC(=O)/C(C)=C/C)[C@H]1OC(C)=O | 0.76 | > 116 | 0.043 | 0.34 | 159 | 44 | > 32 | 208 | >96 | >751 | 3.6 |  |  |  |
| C=C1[C@H](OC(C)=O)[C@H]2[C@@H](OC(C)=O)[C@](C)(O)C[C@]2(OC(C)=O)C(=O)[C@H](C)/C=C/C(C)(C)C(=O)[C@H](OC(=O)c2ccccc2)[C@H]1OC(C)=O | 4.3 | > 165 | 10.9 | > 59 | 125 | > 165 | > 30 | 29 |  | >2.8 |  |  |  |  |
| C=C1[C@H](OC(C)=O)[C@H]2[C@@H](OC(C)=O)[C@](C)(OC(C)=O)C[C@]2(OC(C)=O)C(=O)[C@H](C)/C=C/C(C)(C)C(=O)[C@H](OC(C)=O)[C@H]1OC(C)=O | 60 | > 115 | 5.9 | 37.1 | > 154 | > 154 | > 33 | > 2.6 |  | >5.5 |  | 0.002 | > 100 |  |
| C=C1[C@H](OC(C)=O)[C@H]2[C@@H](OC(C)=O)[C@](C)(OC(C)=O)C[C@]2(OC(C)=O)C(=O)[C@H](C)/C=C/C(C)(C)C(=O)[C@H](OC(=O)/C(C)=C/C)[C@H]1OC(C)=O | 17.4 | > 145 | 2 | 21.5 | 145 | > 145 | > 35 | 8.3 | >1.6 | >18 |  |  |  |  |
| C=C1[C@H](OC(C)=O)[C@H]2[C@@H](OC(C)=O)[C@](C)(OC(C)=O)C[C@]2(OC(C)=O)C(=O)[C@H](C)/C=C/C(C)(C)C(=O)[C@H](OC(=O)c2ccccc2)[C@H]1OC(C)=O | 17.1 | > 140 | 34.7 | > 70 | > 50 | > 140 | > 36 | > 2.9 |  | >1 |  |  |  |  |
| C=C1[C@H](OC(C)=O)[C@H]2[C@@H](OC(=O)c3ccccc3)[C@@H](C)C[C@]2(O)[C@H](O)[C@H](C)/C=C/C(C)(C)C(=O)[C@H](OC(C)=O)[C@H]1OC(C)=O | 19.5 | 62 | 5.2 | > 38 | 151 | 30.1 | > 31 | 7.8 |  | >6 | 5 |  |  | 2.4 |
| C=C1[C@H](OC(C)=O)[C@H]2[C@@H](OC(=O)c3ccccc3)[C@@H](C)C[C@]2(O)[C@H](O)[C@H](C)/C=C/C(C)(C)C(=O)[C@H](OC(=O)C(C)C)[C@H]1OC(C)=O | 21 | 20.5 | > 39 | > 39 | 60 | 28.8 | > 16 | 2.8 |  |  | 2.1 |  |  | 2.9 |
| C=C1[C@H](OC(C)=O)[C@H]2[C@@H](OC(=O)c3ccccc3)[C@@H](C)C[C@]2(O)[C@H](O)[C@H](C)/C=C/C(C)(C)C(=O)[C@H](OC(=O)C(C)CC)[C@H]1OC(C)=O (stereo partly specified) | 111 | 76 | > 76 | > 76 | > 190 | 51 | > 33 | > 1.7 |  |  | > 3.7 |  |  | > 2.5 |
| C=C1[C@H](OC(C)=O)[C@H]2[C@@H](OC(=O)c3ccccc3)[C@@H](C)C[C@]2(O)[C@H](OC(C)=O)[C@H](C)/C=C/C(C)(C)C(=O)[C@H](O)[C@H]1OC(C)=O | 80 | > 163 | 32.5 | > 81 | 150 | > 163 | > 31 | 1.9 |  | <0.9 |  |  |  |  |
| CCN(CC)CCCC(C)Nc1ccnc2cc(Cl)ccc12 (stereo unspecified) [CHLOROQUINE] | 10 |  |  |  |  |  |  |  |  |  |  |  |  |  |
| O=c1[nH]cnc2c1ncn2[C@H]1CC[C@@H](CO)O1 [DIDANOSINE] |  |  | 9.6 | 10.8 |  |  | > 50 |  | >4.6 | >5.2 |  |  |  |  |
| Nc1ccn([C@@H]2CS[C@H](CO)O2)c(=O)n1 [LAMIVUDINE] |  |  |  |  |  |  | > 87 |  | >22 | >5.6 |  |  |  |  |
| Cc1ccnc2c1NC(=O)c1cccnc1N2C1CC1 [NEVIRAPINE] |  |  | > 15 |  |  |  | > 15 |  |  |  |  |  |  |  |
| Cc1cn([C@H]2C[C@H](N=[N+]=[N-])[C@@H](CO)O2)c(=O)[nH]c1=O [ZIDOVUDINE] |  |  | 0.006 |  |  |  | > 25 |  |  |  |  |  |  |  |
